Test results reported in ChEMBL document CHEMBL3272173, “Synthesis and biological activity of peptide antagonists of luliberin (luteinizing hormone-releasing hormone)” (J Med Chem, 1979).
Values joined by “and” are separate entries in the source; they are usually repeats but may differ in a detail not shown here. Equal entries are not always repeated. Peptide text beside a SMILES is read from it. * marks the point of attachment. Cbz = O=C(OCc1ccccc1)*; Bn = c1ccc(C*)cc1

Experiments:
[1] = target: T1, Gonadotropin-releasing hormone receptor (Rattus norvegicus) (UniProt P30969); experiment: In vitro antagonist activity at GNRHR in CD rat anterior pituitary gland assessed as inhibition of LH-RH-stimulated LH release at compound to LH-RH molar ratio of 200 after 4 hrs by radioimmunoassay; settings: concentration not given here
T1 sequence (whole entry): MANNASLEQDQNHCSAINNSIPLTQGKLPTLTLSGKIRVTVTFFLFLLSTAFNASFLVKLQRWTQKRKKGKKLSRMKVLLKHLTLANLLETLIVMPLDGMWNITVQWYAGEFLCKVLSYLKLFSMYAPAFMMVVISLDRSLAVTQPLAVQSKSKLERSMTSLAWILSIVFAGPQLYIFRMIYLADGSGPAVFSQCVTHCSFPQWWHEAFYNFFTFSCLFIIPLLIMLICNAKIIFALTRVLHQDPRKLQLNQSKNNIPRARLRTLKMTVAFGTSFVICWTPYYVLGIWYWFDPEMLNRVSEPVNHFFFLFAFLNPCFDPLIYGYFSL
Method in brief: (§1)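 Anterior pituitaries from diestrus CD rats (200-250 g) were dissociated enzymatically (collagenase, hyaluronidase, then Viokase). Cells were cultured 4 days at 1.67 × 10^5 cells/mL in DME with 10% horse serum and 2.5% fetal calf serum, then washed serum-free. Duplicate cultures received LH-RH (2-5 × 10^-10 M) with a single analogue concentration in serum-free DME for 4 h at 37 °C. LH in the medium was measured by RIA and reported as % inhibition of LH-RH-stimulated release.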

[2] = tested on: Rattus norvegicus; experiment: Antiovulatory activity in CD rat assessed as blockade of ovulation at 3 mg, sc administered as six doses at 1200, 1230, 1300, 1350, 1400 and 1450 hrs during proestrus stage measured during estrus stage by dissecting microscopic analysis; type: functional
Method in brief: (§2)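 Cycling Charles River CD rats were given six subcutaneous injections of analogue in 0.1 mL propylene glycol on the afternoon of proestrus, and controls received vehicle alone. Rats were killed the next morning (estrus). Ovulating animals were scored and ova in the oviducts were counted under a dissecting microscope.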

[3] = tested on: Rattus norvegicus; experiment: Antiovulatory activity in sc dosed CD rat assessed as blockade of ovulation administered as six doses at 1200, 1230, 1300, 1350, 1400 and 1450 hrs during proestrus stage measured during estrus stage by dissecting microscopic analysis; type: functional; method in brief: as §2
[4] = target: T1, Gonadotropin-releasing hormone receptor (Rattus norvegicus); experiment: In vitro antagonist activity at GNRHR in CD rat anterior pituitary gland assessed as inhibition of LH-RH-stimulated LH release at compound to LH-RH molar ratio of 20 after 4 hrs by radioimmunoassay; settings: concentration not given here; method in brief: as §1
[5] = target: T1, Gonadotropin-releasing hormone receptor (Rattus norvegicus); experiment: In vitro antagonist activity at GNRHR in CD rat anterior pituitary gland assessed as ratio of molar concentration of compound to LH-RH for inhibition of LH-RH-stimulated LH release after 4 hrs by radioimmunoassay
Method in brief: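 Monolayers were cultured 4 days from dissociated anterior pituitary cells of diestrus CD rats. They were exposed in duplicate to LH-RH (2-5 × 10^-10 M) plus multiple analogue concentrations in serum-free DME for 4 h at 37 °C. LH in the medium was measured by radioimmunoassay. The ED50 molar ratio is the analogue:LH-RH molar ratio giving 50% inhibition of LH-RH-stimulated LH release.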

[6] = tested on: Rattus norvegicus; experiment: Antiovulatory activity in CD rat assessed as blockade of ovulation at 5 mg, sc administered as six doses at 1200, 1230, 1300, 1350, 1400 and 1450 hrs during proestrus stage measured during estrus stage by dissecting microscopic analysis; type: functional; method in brief: as §2
[7] = target: T1, Gonadotropin-releasing hormone receptor (Rattus norvegicus); experiment: In vitro antagonist activity at GNRHR in CD rat anterior pituitary gland assessed as inhibition of LH-RH-stimulated LH release at compound to LH-RH molar ratio of 28 after 4 hrs by radioimmunoassay; settings: concentration not given here; method in brief: as §1
[8] = tested on: Rattus norvegicus; experiment: Antiovulatory activity in CD rat assessed as blockade of ovulation at 1 mg, sc administered as six doses at 1200, 1230, 1300, 1350, 1400 and 1450 hrs during proestrus stage measured during estrus stage by dissecting microscopic analysis; type: functional; method in brief: as §2
[9] = target: T1, Gonadotropin-releasing hormone receptor (Rattus norvegicus); experiment: In vitro antagonist activity at GNRHR in CD rat anterior pituitary gland assessed as inhibition of LH-RH-stimulated LH release at compound to LH-RH molar ratio of 4000 after 4 hrs by radioimmunoassay; settings: concentration not given here; method in brief: as §1
[10] = target: T1, Gonadotropin-releasing hormone receptor (Rattus norvegicus); experiment: In vitro antagonist activity at GNRHR in CD rat anterior pituitary gland assessed as inhibition of LH-RH-stimulated LH release at compound to LH-RH molar ratio of 10 after 4 hrs by radioimmunoassay; settings: concentration not given here; method in brief: as §1
[11] = target: T1, Gonadotropin-releasing hormone receptor (Rattus norvegicus); experiment: In vitro antagonist activity at GNRHR in CD rat anterior pituitary gland assessed as inhibition of LH-RH-stimulated LH release at compound to LH-RH molar ratio of 2800 after 4 hrs by radioimmunoassay; settings: concentration not given here; method in brief: as §1
[12] = tested on: Rattus norvegicus; experiment: Antiovulatory activity in CD rat assessed as blockade of ovulation at 0.3 mg, sc administered as six doses at 1200, 1230, 1300, 1350, 1400 and 1450 hrs during proestrus stage measured during estrus stage by dissecting microscopic analysis; type: functional; method in brief: as §2
[13] = target: T1, Gonadotropin-releasing hormone receptor (Rattus norvegicus); experiment: In vitro antagonist activity at GNRHR in CD rat anterior pituitary gland assessed as inhibition of LH-RH-stimulated LH release at compound to LH-RH molar ratio of 100 after 4 hrs by radioimmunoassay; settings: concentration not given here; method in brief: as §1

Row | SMILES | ED50 [3] [mg] | ED50 [5] | inhibition (INH) [8] [%] | also measured
1 | CCNC(=O)[C@@H]1CCCN1C(=O)[C@H](CCCNC(=N)N)NC(=O)[C@H](CC(C)C)NC(=O)[C@@H](CCSC)NC(=O)[C@H](Cc1ccc(O)cc1)NC(=O)[C@H](CO)NC(=O)[C@H](Cc1c[nH]c2ccccc12)NC(=O)[C@H](CCC(N)=O)NC(=O)OCc1ccccc1.Cl | 3 | – | – | inhibition [1]: 85%; inhibition (INH) [2]: 60%
2 | CCNC(=O)[C@@H]1CCCN1C(=O)[C@H](CCCNC(=N)N)NC(=O)[C@H](CC(C)C)NC(=O)[C@@H](Cc1c[nH]c2ccccc12)NC(=O)[C@H](Cc1ccc(O)cc1)NC(=O)[C@H](CO)NC(=O)[C@H](Cc1c[nH]c2ccccc12)NC(=O)[C@@H](NC(=O)OCc1ccccc1)[C@@H](C)CC.Cl | >5 | 1.5 molar ratio | – | inhibition [4]: 100%; inhibition (INH) [6]: 0%
3 | CCNC(=O)[C@@H]1CCCN1C(=O)[C@H](CCCNC(=N)N)NC(=O)[C@H](CC(C)C)NC(=O)[C@@H](CC(C)C)NC(=O)[C@H](Cc1ccc(O)cc1)NC(=O)[C@H](CO)NC(=O)[C@H](Cc1c[nH]c2ccccc12)NC(=O)[C@H](CCC(N)=O)NC(=O)OCc1ccccc1.Cl | >1 | 22.3 molar ratio | 20 | inhibition [7]: 60%
4 | CC(C)C[C@H](NC(=O)CNC(=O)[C@H](Cc1ccc(O)cc1)NC(=O)[C@H](CO)NC(=O)[C@H](Cc1c[nH]c2ccccc12)NC(=O)[C@H](Cc1cnc[nH]1)NC(=O)OCc1ccccc1)C(=O)N[C@@H](CCCNC(=N)N)C(=O)N1CCC[C@H]1C(=O)NCC(=O)O (HELM PEPTIDE1{[O=C(OCc1ccccc1)[*:2]].H.W.S.Y.G.L.R.P.G}$$$$V2.0) | – | – | – | inhibition [9]: 17%
5 | CC(C)C[C@H](NC(=O)[C@@H](Cc1ccccc1)NC(=O)[C@H](Cc1ccc(O)cc1)NC(=O)[C@H](CO)NC(=O)[C@H](Cc1c[nH]c2ccccc12)NC(=O)[C@H](COCc1ccccc1)NC(=O)OCc1ccccc1)C(=O)N[C@@H](CCCNC(=N)N)C(=O)N1CCC[C@H]1C(=O)NCC(N)=O.Cl | >3 | 1.5 molar ratio | – | inhibition [10]: 90%; inhibition (INH) [2]: 40%
6 | CC(C)C[C@H](NC(=O)CNC(=O)[C@H](Cc1ccc(O)cc1)NC(=O)[C@H](CO)NC(=O)[C@H](Cc1c[nH]c2ccccc12)NC(=O)[C@H](Cc1cnc[nH]1)NC(=O)OCc1ccccc1)C(=O)N[C@@H](CCCNC(=N)N)C(=O)N1CCC[C@H]1C(=O)O (HELM PEPTIDE1{[O=C(OCc1ccccc1)[*:2]].H.W.S.Y.G.L.R.P}$$$$V2.0) | – | – | – | inhibition [9]: 10%
7 | CC(=O)O.CCNC(=O)[C@@H]1CCCN1C(=O)[C@H](CCCNC(=N)N)NC(=O)[C@H](CC(C)C)NC(=O)[C@@H](CCC(N)=O)NC(=O)[C@H](Cc1ccc(O)cc1)NC(=O)[C@H](CO)NC(=O)[C@H](Cc1c[nH]c2ccccc12)NC(=O)[C@H](CCC(N)=O)NC(=O)OCc1ccccc1 | >1 | – | 20 | inhibition [7]: 77%
8 | CC(C)C[C@H](NC(=O)CNC(=O)[C@H](Cc1ccc(O)cc1)NC(=O)[C@H](CO)NC(=O)[C@H](Cc1c[nH]c2ccccc12)NC(=O)[C@H](CCC(N)=O)NC(=O)OCc1ccccc1)C(=O)N[C@@H](CCCNC(=N)N)C(=O)N1CCC[C@H]1C(=O)NCC(N)=O.Cl (HELM PEPTIDE1{[O=C(OCc1ccccc1)[*:2]].Q.W.S.Y.G.L.R.P.G.[am]}$$$$V2.0) | >1 | – | – | inhibition [9]: 33%
9 | CC(=O)O.CCNC(=O)[C@@H]1CCCN1C(=O)[C@H](CCCNC(=N)N)NC(=O)[C@H](CC(C)C)NC(=O)[C@H]1CCCN1C(=O)[C@H](Cc1ccc(O)cc1)NC(=O)[C@H](CO)NC(=O)[C@H](Cc1c[nH]c2ccccc12)NC(=O)[C@H](CCC(N)=O)NC(=O)OCc1ccccc1 | 1 | – | – | inhibition [1]: 74%; inhibition (INH) [2]: 100%
10 | CCNC(=O)[C@@H]1CCCN1C(=O)[C@H](CCCNC(=N)N)NC(=O)[C@H](CC(C)C)NC(=O)[C@@H](Cc1ccccc1)NC(=O)[C@H](Cc1ccc(O)cc1)NC(=O)[C@H](CO)NC(=O)[C@H](Cc1c[nH]c2ccccc12)NC(=O)[C@H](COCc1ccccc1)NC(=O)OCc1ccccc1.Cl | 2.5 | 1.3 molar ratio | – | inhibition [10]: 93%; inhibition (INH) [6]: 80%
11 | CC(C)C[C@H](NC(=O)CNC(=O)[C@H](Cc1ccc(O)cc1)NC(=O)[C@H](CO)NC(=O)[C@H](Cc1c[nH]c2ccccc12)NC(=O)[C@H](COCc1ccccc1)NC(=O)OCc1ccccc1)C(=O)N[C@@H](CCCNC(=N)N)C(=O)N1CCC[C@H]1C(=O)NCC(N)=O.Cl (Cbz-S(Bn)WSYGLRPG-NH2) | – | 100 molar ratio | – | inhibition [11]: 100%; inhibition (INH) [2]: 20%
12 | CC(=O)O.CCNC(=O)[C@@H]1CCCN1C(=O)[C@H](CCCNC(=N)N)NC(=O)[C@H](CC(C)C)NC(=O)[C@@H](Cc1ccccc1)NC(=O)[C@H](Cc1ccc(O)cc1)NC(=O)[C@H](CO)NC(=O)[C@H](Cc1c[nH]c2ccccc12)NC(=O)[C@H](CCC(=O)NCc1ccccc1)NC(=O)OCc1ccccc1 | >1 | 2.7 molar ratio and 1.3 molar ratio | 0 | inhibition [10]: 62%; inhibition [4]: 71%
13 | CC(=O)O.CCNC(=O)[C@@H]1CCCN1C(=O)[C@H](CCCNC(=N)N)NC(=O)[C@H](CC(C)C)NC(=O)[C@H](NC(=O)[C@H](Cc1ccc(O)cc1)NC(=O)[C@H](CO)NC(=O)[C@H](Cc1c[nH]c2ccccc12)NC(=O)[C@H](CCC(N)=O)NC(=O)OCc1ccccc1)[C@@H](O)c1ccccc1 | 0.1 | – | – | inhibition (INH) [12]: 100%
14 | COc1ccc(COC(=O)N[C@@H](COCc2ccccc2)C(=O)N[C@@H](Cc2c[nH]c3ccccc23)C(=O)N[C@@H](CO)C(=O)N[C@@H](Cc2ccc(O)cc2)C(=O)N[C@H](Cc2ccccc2)C(=O)N[C@@H](CC(C)C)C(=O)N[C@@H](CCCNC(=N)N)C(=O)N2CCC[C@H]2C(=O)NCC(N)=O)cc1.Cl | >1 | 1.3 molar ratio | 40 | inhibition [10]: 100%
15 | CC(C)C[C@H](NC(=O)OCc1ccccc1)C(=O)N[C@@H](Cc1c[nH]c2ccccc12)C(=O)N[C@@H](CO)C(=O)N[C@@H](Cc1ccc(O)cc1)C(=O)N[C@H](CC(N)=O)C(=O)N[C@@H](CC(C)C)C(=O)N[C@@H](CCCNC(=N)N)C(=O)N1CCC[C@H]1C(=O)NCC(N)=O.Cl | >1 | 134 molar ratio | 0 | inhibition [13]: 42%
16 | CC(=O)O.CCNC(=O)[C@@H]1CCCN1C(=O)[C@H](CCCNC(=N)N)NC(=O)[C@H](CC(C)C)NC(=O)[C@@H](Cc1ccccc1)NC(=O)[C@H](Cc1ccc(O)cc1)NC(=O)[C@H](CO)NC(=O)[C@H](Cc1c[nH]c2ccccc12)NC(=O)[C@H](CCC(N)=O)NC(=O)OCc1ccccc1 | >5 | – | – | inhibition (INH) [6]: 0%
